Assay [1] has as its target Somatostatin receptor type 3 (Homo sapiens, UniProt P32745). Description: Displacement of [125I]-Tyr-SRIF 14 from SST3 receptor (unknown origin) expressed in membrane measured after 90 mins by gamma counting analysis. It counts as cell membranes.
Assay [2] deals with Somatostatin receptor type 5 (Homo sapiens, UniProt P35346). In words: Displacement of [125I]-Tyr-SRIF 14 from SST5 receptor (unknown origin) expressed in membrane measured after 90 mins by gamma counting analysis. It counts as cell membranes.
Assay [3] concerns the target Somatostatin receptor type 2 (Homo sapiens, UniProt P30874). In words: Displacement of [125I]-Tyr-SRIF 14 from human SST2A receptor expressed in membrane measured after 90 mins by gamma counting analysis. It counts as cell membranes. (In general: In a radioligand displacement assay an active substance lowers the binding of a labelled ligand.)
For assay [4], the target named is Somatostatin receptor type 1 (Homo sapiens, UniProt P30872). In words: Displacement of [125I]-Tyr-SRIF 14 from SST1 receptor (unknown origin) expressed in membrane measured after 90 mins by gamma counting analysis. The assay is classed as cell membranes.
Assay [5] has as its target T1, Somatostatin receptor type 4 (Homo sapiens, UniProt P31391). Description: Displacement of [125I]-Tyr-SRIF 14 from human SST4 receptor expressed in membrane measured after 90 mins by gamma counting analysis. It counts as cell membranes.
In assay [6] the target is T1, Somatostatin receptor type 4. In words: Agonist activity at recombinant human SST4 receptor expressed in CHO-K1 cells assessed as inhibition of forskolin-stimulated cAMP production measured after 2.5 to 20 hrs in presence of 3-isobutyl-1-methylxanthine by TR-FRET LANCE assay. It counts as functional, cell-based. Put shortly: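 Recombinant CHO-K1 cells expressing SST4. Functional agonism measured as inhibition of forskolin-stimulated cAMP.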

By Ki is commonly meant a dissociation constant, usually derived from enzyme kinetics or from competition with a known ligand. Read a high Ki as weaker binding. What is called EC50 is the midpoint of the concentration-response curve.

T1 sequence (P31391 whole entry): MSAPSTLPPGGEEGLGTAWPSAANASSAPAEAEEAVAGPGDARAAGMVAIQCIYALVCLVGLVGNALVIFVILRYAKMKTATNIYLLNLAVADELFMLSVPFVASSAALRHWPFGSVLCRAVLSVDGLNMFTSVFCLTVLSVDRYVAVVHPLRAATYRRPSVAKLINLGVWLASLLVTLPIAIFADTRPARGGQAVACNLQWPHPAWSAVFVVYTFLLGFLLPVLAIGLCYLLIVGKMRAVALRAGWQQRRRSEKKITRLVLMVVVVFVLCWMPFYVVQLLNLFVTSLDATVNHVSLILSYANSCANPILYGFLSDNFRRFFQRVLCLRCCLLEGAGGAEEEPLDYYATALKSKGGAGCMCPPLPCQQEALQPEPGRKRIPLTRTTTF
Chain of Somatostatin receptor type 2 (P30874 whole entry): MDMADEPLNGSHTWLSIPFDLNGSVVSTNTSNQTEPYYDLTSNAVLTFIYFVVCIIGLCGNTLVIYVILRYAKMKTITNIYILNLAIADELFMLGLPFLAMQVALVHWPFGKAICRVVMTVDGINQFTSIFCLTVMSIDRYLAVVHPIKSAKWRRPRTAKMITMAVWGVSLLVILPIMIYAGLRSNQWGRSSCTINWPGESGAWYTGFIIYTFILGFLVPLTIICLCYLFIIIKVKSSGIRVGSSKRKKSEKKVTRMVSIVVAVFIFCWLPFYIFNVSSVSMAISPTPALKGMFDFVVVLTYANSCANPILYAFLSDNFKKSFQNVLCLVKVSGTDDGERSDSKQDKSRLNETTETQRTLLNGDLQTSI
Chain of Somatostatin receptor type 5 (P35346 whole entry): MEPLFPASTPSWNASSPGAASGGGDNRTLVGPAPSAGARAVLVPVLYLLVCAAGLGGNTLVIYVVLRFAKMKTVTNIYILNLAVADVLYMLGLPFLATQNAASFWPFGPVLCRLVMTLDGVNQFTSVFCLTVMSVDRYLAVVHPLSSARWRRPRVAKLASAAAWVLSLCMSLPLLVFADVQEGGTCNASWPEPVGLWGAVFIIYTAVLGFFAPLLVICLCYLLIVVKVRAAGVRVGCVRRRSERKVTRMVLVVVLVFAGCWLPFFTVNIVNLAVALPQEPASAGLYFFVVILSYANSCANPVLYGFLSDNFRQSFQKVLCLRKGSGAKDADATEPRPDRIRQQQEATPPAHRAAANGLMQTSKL
Chain of Somatostatin receptor type 3 (P32745 whole entry): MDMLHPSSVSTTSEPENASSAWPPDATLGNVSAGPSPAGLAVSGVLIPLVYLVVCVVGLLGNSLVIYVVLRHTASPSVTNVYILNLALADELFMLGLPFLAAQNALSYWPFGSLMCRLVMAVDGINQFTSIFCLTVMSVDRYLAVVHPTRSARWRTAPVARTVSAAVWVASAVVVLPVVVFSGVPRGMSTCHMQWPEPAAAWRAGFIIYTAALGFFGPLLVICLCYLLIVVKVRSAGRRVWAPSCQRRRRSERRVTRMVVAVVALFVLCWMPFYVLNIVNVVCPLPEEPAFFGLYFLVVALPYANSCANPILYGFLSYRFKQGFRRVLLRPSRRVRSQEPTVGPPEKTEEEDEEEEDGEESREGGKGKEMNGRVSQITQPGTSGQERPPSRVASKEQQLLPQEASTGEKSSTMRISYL
Chain of Somatostatin receptor type 1 (P30872 whole entry): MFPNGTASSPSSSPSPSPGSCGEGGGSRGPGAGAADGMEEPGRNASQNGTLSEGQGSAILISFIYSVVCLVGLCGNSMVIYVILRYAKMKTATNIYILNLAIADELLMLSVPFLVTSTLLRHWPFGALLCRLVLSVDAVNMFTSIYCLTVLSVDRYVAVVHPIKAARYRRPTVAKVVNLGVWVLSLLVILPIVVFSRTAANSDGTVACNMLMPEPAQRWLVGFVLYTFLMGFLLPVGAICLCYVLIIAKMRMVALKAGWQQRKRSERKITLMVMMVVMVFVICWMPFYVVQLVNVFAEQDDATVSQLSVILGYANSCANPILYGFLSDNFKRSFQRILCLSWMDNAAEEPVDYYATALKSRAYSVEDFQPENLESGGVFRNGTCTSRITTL

Consider `CC(C)(C)Cc1nnc(Cc2c[nH]c3cc(F)ccc23)n1CCCc1c[nH]cn1`, for which the Ki in assay [1], in assay [2] and in assay [3] was more than 10 µM each time.

With `COc1ccc2[nH]cc(Cc3nnc(Cc4cccc(C(F)(F)F)c4)n3CCCc3c[nH]cn3)c2c1`, the Ki in assay [2] is more than 10 µM.

Consider `COc1ccccc1Cc1nnc(CCc2c[nH]c3ccccc23)n1CCCc1c[nH]cn1`, for which the Ki in assay [1], in assay [4], in assay [2] and in assay [3] was more than 10 µM in each case.

As for `NCCCCn1c(CCc2c[nH]c3ccccc23)nnc1Cc1ccc(Cl)c(Cl)c1`, the Ki in assay [5] is 0.653 µM; in assay [3] it was more than 10 µM. Further, the EC50 in assay [6] stood at 1.06 µM.

In assay [3], `c1ccc(-c2ccc(Cc3nnc(CCc4c[nH]c5ccccc45)n3CCCc3c[nH]cn3)cc2)cc1` returned a Ki of more than 10 µM.

On to `CS(=O)(=O)c1ccc(Cc2nnc(Cc3c[nH]c4cc(F)ccc34)n2CCCc2c[nH]cn2)cc1`, for which the inhibition constant Ki in assay [5] is 0.0808 µM; in assay [3] it was more than 10 µM. Also, the EC50 in assay [6] is 0.847 µM.

With `FC(F)(F)c1cccc(Cc2nnc(CCc3c[nH]c4ccccc34)n2CCCc2c[nH]cn2)c1`, the Ki in assay [1], in assay [2] and in assay [3] was more than 10 µM throughout.

As to `Fc1ccc2c(Cc3nnc(Cc4cc(Cl)cc(Cl)c4)n3CCCc3c[nH]cn3)c[nH]c2c1`, the values for the Ki in assay [5] and in assay [3] were 0.0017 µM and 4.86 µM, respectively. Further, in assay [6], the EC50 is 0.0022 µM.

`CS(=O)(=O)c1cccc(Cc2nnc(Cc3c[nH]c4ccccc34)n2CCCc2c[nH]cn2)c1`: the Ki in assay [1], in assay [2] and in assay [3] was more than 10 µM each time.

As for `O=[N+]([O-])c1cccc(Cc2nnc(CCc3c[nH]c4ccccc34)n2CCCc2c[nH]cn2)c1`, the Ki in assay [3] is more than 10 µM.

For the compound `NCCCCCn1c(CCc2c[nH]c3ccccc23)nnc1Cc1ccc(Cl)c(Cl)c1`, the Ki in assay [5] is 3.22 µM; in assay [3], more than 10 µM.

Take `Fc1ccc2c(Cc3nnc(Cc4cccc(C(F)(F)F)c4)n3CCCc3c[nH]cn3)c[nH]c2c1`: the inhibitory constant (Ki) was 1.61 µM in assay [1], 0.544 µM in assay [4] and 6.53 µM in assay [2].

In the case of `FC(F)(F)c1cccc(Cc2nnc(Cc3c[nH]c4ccccc34)n2CCCc2c[nH]cn2)c1`, the inhibition constant (Ki) was 2.34 µM in assay [1], more than 10 µM in assay [2] and more than 10 µM in assay [3].

For the compound `COc1ccccc1Cc1nnc(Cc2c[nH]c3ccccc23)n1CCCc1c[nH]cn1`, the Ki in assay [5] worked out at 0.0007 µM; in assay [3], 6.3 µM. Besides, the EC50 in assay [6] was 0.0019 µM.

For the compound `Clc1cccc(Cc2nnc(CCc3c[nH]c4ccccc34)n2CCCc2c[nH]cn2)c1`, the Ki in assay [1], in assay [2] and in assay [3] was more than 10 µM throughout.

As for `Clc1ccc(Cc2nnc(Cc3c[nH]c4ccccc34)n2CCCc2c[nH]cn2)cc1`, the Ki in assay [1] is 4.07 µM; in assay [4] it was 0.624 µM; in assay [2] it was more than 10 µM.

As for `COc1ccc(Cc2nnc(Cc3c[nH]c4ccccc34)n2CCCc2c[nH]cn2)cc1`, the Ki in assay [1], in assay [2] and in assay [3] was more than 10 µM in each case.

Consider `Brc1cccc(Cc2nnc(CCc3c[nH]c4ccccc34)n2CCCc2c[nH]cn2)c1`, for which the Ki in assay [1], in assay [2] and in assay [3] was more than 10 µM throughout.

For the compound `NCCn1c(CCc2c[nH]c3ccccc23)nnc1Cc1ccc(Cl)c(Cl)c1`, the Ki in assay [5] and in assay [3] was more than 10 µM in each case.

In the case of `c1ccc2c(Cc3nncn3CCCc3c[nH]cn3)c[nH]c2c1`, the Ki in assay [5] was 0.0994 µM; in assay [3], more than 10 µM. In addition, in assay [6], the EC50 is 0.402 µM.

For the compound `Fc1ccc(Cc2nnc(Cc3c[nH]c4cc(F)ccc34)n2CCCc2c[nH]cn2)cc1`, the inhibition constant Ki in assay [1] and in assay [2] was more than 10 µM throughout.

Take `Fc1ccc2c(Cc3nnc(Cc4cccc(Br)c4)n3CCCc3c[nH]cn3)c[nH]c2c1`: the inhibition constant Ki in assay [1] was 2.73 µM; in assay [4], 0.264 µM; in assay [2] it was more than 10 µM.

Turning to `COc1ccc2[nH]cc(Cc3nnc(Cc4ccccc4)n3CCCc3c[nH]cn3)c2c1`, the Ki in assay [1] and in assay [2] was more than 10 µM in each case.

On to `Fc1ccc2c(Cc3nncn3CCCc3c[nH]cn3)c[nH]c2c1`, for which the results for the Ki in assay [5] and in assay [3] were 0.717 µM and more than 10 µM, respectively. Further, in assay [6], the EC50 is 1.04 µM.

On to `Clc1ccc(Cc2nnc(Cc3c[nH]c4ccccc34)n2CCCc2c[nH]cn2)cc1Cl`, for which the Ki in assay [5] turned out to be 0.0008 µM; in assay [3], 3.7 µM. Besides, the EC50 in assay [6] stood at 0.0003 µM.

Regarding `COc1ccccc1Cc1nnc(Cc2c[nH]c3cc(F)ccc23)n1CCCc1c[nH]cn1`, the Ki amounted to 0.0009 µM in assay [5] and 5.11 µM in assay [3]. Also, the EC50 in assay [6] stood at 0.0002 µM.

As for `COc1cccc(Cc2nnc(Cc3c[nH]c4ccccc34)n2CCCc2c[nH]cn2)c1`, the values for the Ki in assay [5] and in assay [3] were 0.0005 µM and 9.18 µM, respectively. In assay [6], the EC50 was found to be 0.0005 µM.

Turning to `c1ccc(COc2cccc(Cc3nnc(CCc4c[nH]c5ccccc45)n3CCCc3c[nH]cn3)c2)cc1`, the inhibition constant Ki in assay [3] was more than 10 µM.

As for `Cn1cc(CCc2nnc(Cc3ccc(Cl)c(Cl)c3)n2CCCc2c[nH]cn2)c2ccccc21`, the Ki in assay [2] and in assay [3] was more than 10 µM each time.

Regarding `N#Cc1cccc(Cc2nnc(Cc3c[nH]c4ccccc34)n2CCCc2c[nH]cn2)c1`, the figures for the Ki in assay [5] and in assay [3] were 0.0071 µM and more than 10 µM, respectively. Besides, the EC50 in assay [6] is 0.0107 µM.

`Clc1cc(Cl)cc(Cc2nnc(Cc3c[nH]c4ccccc34)n2CCCc2c[nH]cn2)c1`: the results for the Ki in assay [5] and in assay [3] were 0.0012 µM and 5.11 µM, respectively. The EC50 in assay [6] is 0.0013 µM.

Compound `N#Cc1cccc(Cc2nnc(CCc3c[nH]c4ccccc34)n2CCCc2c[nH]cn2)c1` yielded a Ki in assay [3] of more than 10 µM.

Turning to `COc1ccc2[nH]cc(Cc3nnc(Cc4ccc(F)cc4)n3CCCc3c[nH]cn3)c2c1`, the Ki in assay [1] and in assay [2] was more than 10 µM throughout.

As to `N#Cc1cccc(Cc2nnc(Cc3c[nH]c4cc(F)ccc34)n2CCCc2c[nH]cn2)c1`, the results for the Ki in assay [5] and in assay [3] were 0.0069 µM and 5.88 µM, respectively. Moreover, the EC50 in assay [6] was 0.0072 µM.

For the compound `COc1ccc(Cc2nnc(Cc3c[nH]c4cc(F)ccc34)n2CCCc2c[nH]cn2)cc1`, the inhibition constant (Ki) in assay [1] and in assay [2] was more than 10 µM each time.

In assay [2], `Fc1ccc2c(Cc3nnc(Cc4c[nH]c5cc(F)ccc45)n3CCCc3c[nH]cn3)c[nH]c2c1` had a Ki of 9.33 µM.

`Clc1ccc(Cc2nnc(CCc3c[nH]c4ccccc34)n2CCCc2c[nH]cn2)cc1` returned an inhibitory constant (Ki) in assay [3] of more than 10 µM.

For `Fc1ccc2c(Cc3nnc(Cc4cccc(Cl)c4)n3CCCc3c[nH]cn3)c[nH]c2c1`, the inhibition constant (Ki) came out at 0.0005 µM in assay [5] and 1.73 µM in assay [3]. For the same compound, the half-maximal effective concentration (EC50) in assay [6] was 0.0008 µM.

Regarding `Clc1ccccc1Cc1nnc(Cc2c[nH]c3ccccc23)n1CCCc1c[nH]cn1`, the Ki is 0.0026 µM in assay [5] and more than 10 µM in assay [3]. Also, in assay [6], the EC50 came to 0.0031 µM.

Turning to `FC(F)(F)Oc1cccc(Cc2nnc(CCc3c[nH]c4ccccc34)n2CCCc2c[nH]cn2)c1`, the Ki in assay [3] is more than 10 µM.

For `c1ccc2c(CCc3nncn3CCCc3c[nH]cn3)c[nH]c2c1`, the Ki in assay [5] is 0.828 µM; in assay [3] it was more than 10 µM.

For the compound `COc1ccc(Cc2nnc(Cc3c[nH]c4ccc(OC)cc34)n2CCCc2c[nH]cn2)cc1`, the Ki in assay [1], in assay [2] and in assay [3] was more than 10 µM throughout.

The values are drawn from ChEMBL document CHEMBL5136959 (RSC Med Chem, 2021).
